Source: ChEMBL document CHEMBL4145675, “2-Phenylquinoline S. aureus NorA Efflux Pump Inhibitors: Evaluation of the Importance of Methoxy Group Introduction” (J Med Chem, 2018)
Values after ≈ are worked out from the molar mass of the structure shown. Active and inactive are the calls of the source. No cut-off for these calls is given here.

Key:
Staphylococcus aureus [1] = assay: Synergistic potentiation of ciprofloxacin-induced antimicrobial activity against norA deleted Staphylococcus aureus SA-K1902 at 0.78 to 100 ug/ml by microdilution method based Checkerboard assay; format: functional, organism-based
Staphylococcus aureus [2] = assay: Induction of membrane depolarization in Staphylococcus aureus SA-1199B expressing wild type norA at 1 to 10 ug/ml incubated for 30 mikns by DiOC2(3) fluorescent probe based cytofluorimetry; format: organism-based; details: in vivo
Summary of the method: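 SA-1199B was grown in MHB at 37 °C to OD600 0.6, washed, and diluted to 1×10^6 CFU/mL in filtered PBS. DiOC2(3) was added at 30 µM final, and compound at 1, 5 or 10 µg/mL for 30 min. CCCP 5 µM final served as positive control. Flow cytometry with 488 nm excitation gave a red/green ratio normalized to the DiOC2(3) blank, expressed as % depolarized versus drug-free control.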

[3] = Drug metabolism in mouse liver microsomes assessed as oxidation at open piperidine ring or at hydroxylate at 50 uM in presence of NADPH regenerating system incubated for 120 mins by UPLC/MS analysis; format: ADME, microsome; details: 2 h
Summary of the method: (§1)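 1 mg/mL mouse liver microsomes in 0.1 M Tris-HCl pH 7.4 with test compound at 50 µM, DMSO up to ~3%. Preincubated 5 min at 37 °C, then started with NADPH regeneration system. Stopped at 120 min with cold methanol and centrifuged. Supernatant analysed by UPLC/MS (ESI, tandem quadrupole).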

Cytochrome P450 3A4 = Cytochrome P450 3A4 (Homo sapiens, UniProt P08684); assay: (§2) Inhibition of human recombinant CYP3A4 at 10 uM using beetle D-luciferin as substrate by CYP450-Glo assay; format: ADME; details: recombinant enzyme, 10 µM
Sequence of Cytochrome P450 3A4 (P08684 whole entry): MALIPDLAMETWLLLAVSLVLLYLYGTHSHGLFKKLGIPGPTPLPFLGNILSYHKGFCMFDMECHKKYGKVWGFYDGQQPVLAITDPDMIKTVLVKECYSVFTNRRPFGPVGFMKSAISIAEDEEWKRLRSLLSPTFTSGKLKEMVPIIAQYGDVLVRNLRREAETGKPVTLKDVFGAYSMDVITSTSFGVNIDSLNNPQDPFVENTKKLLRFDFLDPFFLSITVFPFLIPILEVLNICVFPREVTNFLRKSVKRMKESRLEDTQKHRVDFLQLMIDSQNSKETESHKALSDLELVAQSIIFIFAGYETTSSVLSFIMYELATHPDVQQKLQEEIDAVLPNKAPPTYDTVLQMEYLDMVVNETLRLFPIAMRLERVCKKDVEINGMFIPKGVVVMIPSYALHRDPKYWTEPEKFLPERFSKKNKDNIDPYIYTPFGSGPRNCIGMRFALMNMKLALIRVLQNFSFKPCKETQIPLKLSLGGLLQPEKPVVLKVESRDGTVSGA
Summary of the method: (§3)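 Luminescent P450-Glo assay in which recombinant human CYP3A4 or CYP2D6 converts a beetle D-luciferin derivative to D-luciferin. Compound was tested at 1 and 10 µM.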

Staphylococcus aureus [4] = assay: Antimicrobial activity against Staphylococcus aureus SA-1199B expressing wild type norA by microdilution method; format: organism-based; details: in vivo
Summary of the method: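 Broth microdilution MIC per CLSI guidelines. ATCC 25923 is norA wild-type. SA-1199B overexpresses norA and carries an A116E GrlA substitution.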

[5] = Cytotoxicity in human THP1 cells assessed as reduction in cell viability incubated for 24 hrs by ATP bioluminescence assay; format: cell-based, THP-1
Summary of the method: (§4)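 Cells were grown to confluence overnight in RPMI 1640 with 10% heat-inactivated fetal calf serum, penicillin and streptomycin. Monolayers were exposed for 24 h at 37 °C to scalar concentrations (0-250 µg/mL). Viability was read by ATP bioluminescence, each concentration in triplicate. CC50 is the concentration reducing cell number by 50% versus untreated controls.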

[6] = target: T1, Quinolone resistance protein NorA (Staphylococcus aureus) (UniProt P0A0J7); assay: Inhibition of NorA in Staphylococcus aureus SA-1199B expressing GrlA A116E mutant assessed as synergistic potentiation of ciprofloxacin-induced antimicrobial activity at 0.78 to 100 ug/ml by microdilution method based Checkerboard assay
T1 sequence (whole entry): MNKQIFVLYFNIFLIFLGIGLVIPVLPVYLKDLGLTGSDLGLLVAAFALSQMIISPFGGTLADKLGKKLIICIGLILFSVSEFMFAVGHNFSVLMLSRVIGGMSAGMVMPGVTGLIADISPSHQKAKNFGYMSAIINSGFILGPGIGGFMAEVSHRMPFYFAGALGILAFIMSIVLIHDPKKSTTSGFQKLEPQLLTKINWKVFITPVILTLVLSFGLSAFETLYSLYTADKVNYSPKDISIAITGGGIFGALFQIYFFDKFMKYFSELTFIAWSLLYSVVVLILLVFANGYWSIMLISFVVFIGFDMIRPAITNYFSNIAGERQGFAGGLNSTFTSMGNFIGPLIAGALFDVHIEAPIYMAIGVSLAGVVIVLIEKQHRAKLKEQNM

[7] = Cytotoxicity in human HepG2 cells assessed as reduction in cell viability incubated for 24 hrs by ATP bioluminescence assay; format: cell-based; summary of the method: as §4
[8] = target: Quinolone resistance protein NorA (Staphylococcus aureus, UniProt P0A0J7, A116E); assay: Inhibition of NorA in Staphylococcus aureus SA-1199B expressing GrlA A116E mutant assessed as reduction in EtBr efflux incubated for 5 mins by fluorescence based assay
Summary of the method: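 Cells were grown overnight in cation-supplemented Mueller-Hinton broth at 35 °C and subcultured to OD600 0.7–0.8. They were loaded at OD600 0.8 with 25 µM EtBr plus 100 µM CCCP (final) for 20 min at room temperature. Cells were then resuspended in fresh broth with or without compound, 50 µM for the single-point screen or a concentration series for IC50. Fluorescence (ex 485/em 645 nm) was read for 5 min. Inhibition was calculated from the fluorescence decrease versus untreated cells. Biological triplicate, each run twice.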

[9] = Selectivity index, ratio of CC50 for human THP1 cells to inhibition of NorA in Staphylococcus aureus SA-1199B expressing GrlA A116E mutant assessed as minimal potentiating drug concentration causing 8 fold reduction in ciprofloxacin MIC by microdilution method based Checkerboard assay; format: toxicity; details: read-out: Selectivity Index
Summary of the method: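 CC50 cells (HepG2 for […], THP-1 for […]) were grown to confluence in RPMI 1640 with 10% FCS, penicillin and streptomycin. They were exposed 24 h at 37 °C to 0–250 µg/mL. Viability was read by ATP bioluminescence, triplicate. CC50 is the concentration reducing cell number 50% versus untreated.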

[10] = Drug metabolism in mouse liver microsomes assessed as compound demethylation at 50 uM in presence of NADPH regenerating system incubated for 120 mins by UPLC/MS analysis; format: ADME, microsome; details: 2 h, in the assay text read “hydroxylation and ring opening” for “demethylation”; summary of the method: as §1
[11] = Drug metabolism in mouse liver microsomes assessed as compound oxidation at 50 uM in presence of NADPH regenerating system incubated for 120 mins by UPLC/MS analysis; format: ADME, microsome; details: 2 h; summary of the method: as §1
CYP3A4 = CYP3A4 (Homo sapiens, UniProt P08684); assay: as §2; format: ADME; details: recombinant CYP3A4, probe beetle D-luciferin; summary of the method: as §3
Sequence of CYP3A4 (P08684 whole entry): as the sequence (P08684 whole entry) above

[12] = Drug metabolism in mouse liver microsomes assessed as compound hydroxylation at 50 uM in presence of NADPH regenerating system incubated for 120 mins by UPLC/MS analysis; format: ADME, microsome; details: 2 h; summary of the method: as §1

In the case of `CCCOc1ccc(-c2cc(OCCN3CCCCC3)c3cc(OC)ccc3n2)cc1`, the Activity (Staphylococcus aureus [1]) is reported as “inactive”, the Activity (Staphylococcus aureus [2]) is reported as “Dose-dependent effect” and the Drug metabolism [3] is reported as “Metabolite_Detected”. For the same molecule, the “inhibition (INH)” value (Cytochrome P450 3A4) was “Not Active”, the MIC (Staphylococcus aureus [4]) was greater than 100 mg/L and the CC50 at 24 h [5] was greater than 100 mg/L. The inhibition [6] was “Active”, the CC50 at 24 h [7] was 42 mg/L (≈ 99.9 µM) and the IC50 [8] was 4.2 µM. The selectivity ratio [9] was greater than 128 and the Drug metabolism [10] was “Metabolite_Detected”.

In the case of `CCCOc1ccc(-c2cc(OCCN3CCc4cc(OC)c(OC)cc4C3)c3cc(OC)c(OC)cc3n2)cc1`, the Activity (Staphylococcus aureus [1]) is reported as “inactive”, the Drug metabolism [11] is reported as “Metabolite_Detected” and the Activity (Staphylococcus aureus [2]) is reported as “Dose-dependent effect”. For the same molecule, the inhibition at 10 µM (CYP3A4) was no more than 60%, the MIC (Staphylococcus aureus [4]) was greater than 100 mg/L and the CC50 at 24 h [5] was 37 mg/L (≈ 66.2 µM). The inhibition [6] was “Active”, the CC50 at 24 h [7] was 74 mg/L (≈ 132 µM) and the Drug metabolism [12] was “Metabolite_Detected”. For the same molecule, the IC50 [8] was 1.1 µM.
